Reference: ChEMBL document CHEMBL1123413, “Synthesis and biological evaluation of 1-(1,2-benzisothiazol-3-yl)- and (1,2-benzisoxazol-3-yl)piperazine derivatives as potential antipsychotic agents” (J Med Chem, 1986)
Blank lines part the entries; values can stand above or below the compound they belong to.

Legend:
Rattus norvegicus [1] = species on record: Rattus norvegicus; test: Compound was tested for its ability to induce catalepsy in rats.; assay type: functional
In short: (§1)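 Catalepsy was induced in rats with orally dosed compound as a predictor of extrapyramidal liability. ED50 (mg/kg, po) with fiducial limits by Berkson's method.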

Rattus norvegicus [2] = species on record: Rattus norvegicus; test: Compound was tested for inhibition of conditioned avoidance response (CAR ); assay type: functional
In short: (§2)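 Rats trained to avoid an electric shock, test compound given orally, and block of the conditioned avoidance response scored. ED50 (mg/kg, po) with fiducial limits by the method of Berkson.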

Rattus norvegicus [3] = species on record: Rattus norvegicus; test: Compound was tested for the inhibition of apomorphine-induced stereotype; assay type: functional
In short: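 In rats, oral test compound was scored for block of apomorphine-induced stereotypy as an in vivo dopamine-system measure. ED50 (mg/kg, po) and fiducial limits by Berkson's method.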

[4] = molecular target: T1, Adrenergic receptor alpha-1 (Rattus norvegicus, UniProt P15823+P23944+P43140)
T1 sequence (P15823 whole entry): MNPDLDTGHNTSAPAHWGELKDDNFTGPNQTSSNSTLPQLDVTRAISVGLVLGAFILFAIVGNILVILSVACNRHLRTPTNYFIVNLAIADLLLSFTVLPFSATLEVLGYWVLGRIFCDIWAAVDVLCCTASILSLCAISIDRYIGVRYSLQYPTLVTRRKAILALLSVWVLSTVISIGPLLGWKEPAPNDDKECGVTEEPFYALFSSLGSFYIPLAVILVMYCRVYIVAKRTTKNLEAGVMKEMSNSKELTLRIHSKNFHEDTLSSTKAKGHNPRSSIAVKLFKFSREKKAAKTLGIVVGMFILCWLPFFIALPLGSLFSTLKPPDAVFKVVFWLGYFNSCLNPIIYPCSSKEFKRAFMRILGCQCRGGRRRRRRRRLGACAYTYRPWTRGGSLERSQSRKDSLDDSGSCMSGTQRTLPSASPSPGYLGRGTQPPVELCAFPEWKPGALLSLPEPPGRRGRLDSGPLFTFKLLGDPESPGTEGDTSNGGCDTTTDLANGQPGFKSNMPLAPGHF
T1 sequence (P23944 whole entry): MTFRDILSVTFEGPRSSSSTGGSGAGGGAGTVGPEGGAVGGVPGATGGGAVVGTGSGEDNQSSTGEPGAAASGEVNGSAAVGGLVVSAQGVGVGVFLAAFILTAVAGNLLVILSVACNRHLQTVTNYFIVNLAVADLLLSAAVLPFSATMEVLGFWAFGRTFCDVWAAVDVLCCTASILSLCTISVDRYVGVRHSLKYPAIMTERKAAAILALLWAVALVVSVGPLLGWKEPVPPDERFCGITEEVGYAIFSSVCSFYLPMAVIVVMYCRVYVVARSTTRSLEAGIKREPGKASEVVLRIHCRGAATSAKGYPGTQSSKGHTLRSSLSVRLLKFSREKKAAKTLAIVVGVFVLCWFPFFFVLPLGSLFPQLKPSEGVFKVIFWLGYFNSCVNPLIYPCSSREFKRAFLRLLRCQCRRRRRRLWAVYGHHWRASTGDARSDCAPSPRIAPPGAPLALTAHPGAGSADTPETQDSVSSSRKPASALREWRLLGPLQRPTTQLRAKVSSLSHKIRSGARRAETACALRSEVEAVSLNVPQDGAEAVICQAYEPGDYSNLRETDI
T1 sequence (P43140 whole entry): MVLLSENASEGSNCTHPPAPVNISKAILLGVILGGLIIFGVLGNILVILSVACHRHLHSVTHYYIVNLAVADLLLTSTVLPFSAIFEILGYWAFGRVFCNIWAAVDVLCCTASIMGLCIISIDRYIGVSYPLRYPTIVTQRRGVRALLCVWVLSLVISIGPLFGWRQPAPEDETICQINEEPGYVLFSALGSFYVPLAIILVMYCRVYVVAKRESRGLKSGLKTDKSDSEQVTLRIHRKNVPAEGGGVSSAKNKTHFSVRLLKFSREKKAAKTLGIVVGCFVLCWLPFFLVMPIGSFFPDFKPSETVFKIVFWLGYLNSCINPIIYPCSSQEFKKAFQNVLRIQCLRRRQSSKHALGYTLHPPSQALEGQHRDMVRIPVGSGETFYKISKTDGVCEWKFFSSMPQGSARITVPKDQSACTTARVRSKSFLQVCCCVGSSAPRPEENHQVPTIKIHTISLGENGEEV

D(2) dopamine receptor = D(2) dopamine receptor (Rattus norvegicus, UniProt P61169); test: In vitro affinity for rat striatal Dopamine receptor D2 labeled with [3H]spiperone
Sequence of D(2) dopamine receptor (P61169 whole entry): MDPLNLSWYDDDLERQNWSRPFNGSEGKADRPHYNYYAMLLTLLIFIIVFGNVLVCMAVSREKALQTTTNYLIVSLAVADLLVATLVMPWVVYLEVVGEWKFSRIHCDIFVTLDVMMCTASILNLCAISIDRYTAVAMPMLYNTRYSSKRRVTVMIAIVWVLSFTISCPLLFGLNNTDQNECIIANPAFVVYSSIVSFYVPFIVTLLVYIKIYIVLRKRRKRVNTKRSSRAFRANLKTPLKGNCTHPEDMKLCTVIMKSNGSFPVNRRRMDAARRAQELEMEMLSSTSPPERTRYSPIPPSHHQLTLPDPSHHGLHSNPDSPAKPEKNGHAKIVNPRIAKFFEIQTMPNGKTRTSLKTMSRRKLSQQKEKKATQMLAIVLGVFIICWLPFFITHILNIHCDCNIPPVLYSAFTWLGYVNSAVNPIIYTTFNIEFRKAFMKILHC

Rattus norvegicus [5] = species on record: Rattus norvegicus; test: Inhibition of conditioned avoidance response (CAR); assay type: functional; in short: as §2
Rattus norvegicus [6] = species on record: Rattus norvegicus; test: Compound was tested for its ability to induce catalepsy in rats; assay type: functional; in short: as §1
Rattus norvegicus [7] = test: Compound was tested for inhibition of ethanol potentiation in rat when administered perorally; assay type: functional; conditions: po
In short: (§3)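 Nonfasted male rats received test drug or vehicle (distilled H2O or 0.5% methocel). EtOH (10 mL of 20% solution/kg, ip) followed at 15, 30, 60 or 120 min post-drug; the vehicle group got it at 15 min. Rats were watched about 10–15 min for loss of righting reflex lasting 1 min. Dose response at peak time used 10/dose; ED50 by Berkson.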

[8] = Lethal dose after peroral administration in mouse; assay type: toxicity, organism-based; conditions: in vivo, po
Mus musculus [9] = test: Compound was tested for inhibition of spontaneous motor activity in mouse when administered perorally; assay type: functional; conditions: po
Mus musculus [10] = test: Compound was tested for inhibition of physostigmine lethality in mouse when administered perorally; assay type: functional; conditions: po
In short: (§4)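 Groups of 10 nonfasted male mice dosed orally with test compound (initial 100 mg/kg) or vehicle (distilled H2O or 0.5% methocel). At 30 min, physostigmine given ip at 1.25 mg/kg, and lethality followed for up to 1 h. Active compounds retested at lower doses, 10 mice/dose, for dose response. ED50 by Berkson's method.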

Mus musculus [11] = test: Compound was tested for inhibition of norepinephrine lethality in mouse when administered perorally; assay type: functional; conditions: po
In short: (§5)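 Groups of 10 nonfasted male mice dosed orally with test compound (initial 100 mg/kg) or vehicle (distilled H2O or 0.5% methocel). Active compounds retested at lower doses, 10 mice/dose, for dose response. ED50 by Berkson's method.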

Rattus norvegicus [12] = test: Compound was tested for inhibition of spontaneous motor activity in rat when administered perorally; assay type: functional; conditions: po
Mus musculus [13] = species on record: Mus musculus; test: Oral effective dose against spontaneous motor activity in mouse; assay type: functional
Mus musculus [14] = species on record: Mus musculus; test: Oral effective dose against norepinephrine-induced lethality in mouse; assay type: functional; in short: as §5
Rattus norvegicus [15] = species on record: Rattus norvegicus; test: Oral effective dose against spontaneous motor activity in rat; assay type: functional
Mus musculus [16] = species on record: Mus musculus; test: Oral effective dose against physostigmine-induced lethality in mouse; assay type: functional; in short: as §4
Rattus norvegicus [17] = species on record: Rattus norvegicus; test: Oral effective dose against ethanol potentiation in rat; assay type: functional; in short: as §3
Rattus norvegicus [18] = species on record: Rattus norvegicus; test: Oral effective dose against hexobarbatial potentiation in rat; assay type: functional
In short: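 Hexobarbital sodium (40 mg/kg, ip) was given to nonfasted male rats 15, 30, 60 or 120 min after test drug, or 15 min after vehicle (distilled H2O or 0.5% methocel). Loss of righting reflex of 1-min duration was scored over about 10–15 min. Dose response at peak-effect time used 10 rats/dose; ED50 and fiducial limits by Berkson.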

[19] = molecular target: Gamma-aminobutyric acid receptor subunit gamma-1 (Rattus norvegicus, UniProt P23574); test: Inhibition of [3H]muscimol binding to Gamma-aminobutyric acid (GABA-A) receptor
Sequence of Gamma-aminobutyric acid receptor subunit gamma-1 (P23574 whole entry): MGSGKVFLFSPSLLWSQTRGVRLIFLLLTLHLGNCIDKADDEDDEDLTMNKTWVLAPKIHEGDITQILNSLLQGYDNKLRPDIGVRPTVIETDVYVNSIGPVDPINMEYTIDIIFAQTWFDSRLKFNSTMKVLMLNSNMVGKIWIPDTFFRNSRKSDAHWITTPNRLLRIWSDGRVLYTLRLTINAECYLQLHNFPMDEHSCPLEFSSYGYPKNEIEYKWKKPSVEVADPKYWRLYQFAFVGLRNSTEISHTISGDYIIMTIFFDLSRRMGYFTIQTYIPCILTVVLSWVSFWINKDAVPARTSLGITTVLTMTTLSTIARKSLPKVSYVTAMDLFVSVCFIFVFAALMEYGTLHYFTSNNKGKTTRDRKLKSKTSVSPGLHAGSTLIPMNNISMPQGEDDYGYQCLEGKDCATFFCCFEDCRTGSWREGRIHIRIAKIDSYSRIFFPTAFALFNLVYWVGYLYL

- IC50 [4]: 0.004 µM
- IC50 (D(2) dopamine receptor): 0.023 µM
Structure (SMILES): CC1(C)CC(=O)N(CCCCN2CCN(c3nsc4ccccc34)CC2)C(=O)C1
- ED50 (Rattus norvegicus [1]): 15.2 mg/kg
- ED50 (Rattus norvegicus [2]): 4.1 mg/kg
- ED50 (Rattus norvegicus [3]): 4.8 mg/kg

- IC50 [4]: 0.009 µM
- IC50 (D(2) dopamine receptor): 0.042 µM
Structure (SMILES): Cl.O=C1SC2(CCCC2)C(=O)N1CCCCN1CCN(c2nsc3ccccc23)CC1
- ED50 (Rattus norvegicus [1]): 45 mg/kg
- ED50 (Rattus norvegicus [2]): 11.6 mg/kg

- IC50 (D(2) dopamine receptor): 0.049 µM
Structure (SMILES): CCC1(CC)CC(=O)N(CCCCN2CCN(c3nsc4ccccc34)CC2)C(=O)C1.Cl
- ED50 (Rattus norvegicus [2]): 35.2 mg/kg

- IC50 (D(2) dopamine receptor): 0.235 µM
Structure (SMILES): O=C1CC2(CCCC2)CC(=O)N1CCCCN1CCCN(c2nsc3ccccc23)CC1
- ED50 (Rattus norvegicus [5]): > 100 mg/kg

- IC50 [4]: 0.009 µM
- IC50 (D(2) dopamine receptor): 0.055 µM
Structure (SMILES): CCCC1(C)CC(=O)N(CCCCN2CCN(c3nsc4ccccc34)CC2)C(=O)C1.Cl
- ED50 (Rattus norvegicus [2]): 24.3 mg/kg

Further lines, the compound ahead of its results:

Structure (SMILES): O=C(CCCN1CCN(c2noc3ccccc23)CC1)c1ccc(F)cc1
- ED50 (Rattus norvegicus [5]): 5.8 mg/kg
- IC50 [4]: 0.005 µM
- IC50 (D(2) dopamine receptor): 0.069 µM
- ED50 (Rattus norvegicus [6]): 39.9 mg/kg

Structure (SMILES): CC1CN(CCCCN2C(=O)CC3(CCCC3)CC2=O)CCN1c1nsc2ccccc12 (stereo not drawn)
- ED50 (Rattus norvegicus [5]): > 100 mg/kg
- IC50 (D(2) dopamine receptor): 0.064 µM

Structure (SMILES): O=C(CCCN1CCC(O)(c2ccc(Cl)cc2)CC1)c1ccc(F)cc1 [HALOPERIDOL]
- ED50 (Rattus norvegicus [1]): 0.58 mg/kg
- ED50 (Rattus norvegicus [3]): 0.5 mg/kg
- ED50 (Rattus norvegicus [7]): 0.28 mg/kg
- LD50 [8]: 500 mg/kg
- ED50 (Rattus norvegicus [5]): 2.8 mg/kg
- ED50 (Mus musculus [9]): 0.45 mg/kg
- ED50 (Mus musculus [10]): > 80 mg/kg
- ED50 (Mus musculus [11]): 26 mg/kg
- ED50 (Rattus norvegicus [12]): 0.73 mg/kg

Structure (SMILES): CSc1ccc2c(c1)N(CCC1CCCCN1C)c1ccccc1S2 (stereo not drawn) [THIORIDAZINE]
- ED50 (Rattus norvegicus [3]): 280 mg/kg
- ED50 (Mus musculus [13]): 12.8 mg/kg
- ED50 (Mus musculus [14]): 2.2 mg/kg
- LD50 [8]: 250 mg/kg
- ED50 (Rattus norvegicus [15]): 33 mg/kg
- ED50 (Mus musculus [16]): 45 mg/kg
- ED50 (Rattus norvegicus [17]): 56 mg/kg
- ED50 (Rattus norvegicus [18]): 27.3 mg/kg
- IC50 [19]: > 1 µM

Structure (SMILES): CC1CN(c2nsc3ccccc23)CCN1CCCCN1C(=O)CC2(CCCC2)CC1=O (stereo not drawn)
- ED50 (Rattus norvegicus [5]): > 100 mg/kg
- IC50 (D(2) dopamine receptor): 0.203 µM

Structure (SMILES): O=C1CC2(CCCC2)CC(=O)N1CCCCN1CCN(c2noc3ccc(Cl)cc23)CC1
- ED50 (Rattus norvegicus [5]): > 100 mg/kg
- IC50 [4]: 0.046 µM
- IC50 (D(2) dopamine receptor): 0.36 µM

Structure (SMILES): O=C1CC2(CCCC2)CC(=O)N1CCCCN1CCN(c2nc3ccccc3s2)CC1
- ED50 (Rattus norvegicus [5]): > 100 mg/kg
- IC50 [4]: 0.454 µM
- IC50 (D(2) dopamine receptor): 0.145 µM

Structure (SMILES): CN(C)CCCN1c2ccccc2Sc2ccc(Cl)cc21 [CHLORPROMAZINE]
- ED50 (Rattus norvegicus [1]): 4.1 mg/kg
- ED50 (Rattus norvegicus [3]): 9.6 mg/kg
- LD50 [8]: 250 mg/kg
- ED50 (Mus musculus [9]): 3.6 mg/kg
- ED50 (Mus musculus [11]): 2.72 mg/kg
- ED50 (Rattus norvegicus [12]): 17.2 mg/kg

Structure (SMILES): CN1CCN(CCCN2c3ccccc3Sc3ccc(C(F)(F)F)cc32)CC1 [TRIFLUOPERAZINE]
- ED50 (Rattus norvegicus [1]): 3 mg/kg
- ED50 (Rattus norvegicus [3]): 6.5 mg/kg
- ED50 (Rattus norvegicus [5]): 6.9 mg/kg
- IC50 [4]: 0.35 µM
